The values below come from ChEMBL document CHEMBL1152300, “Ligand specificity of constitutive androstane receptor as probed by induced-fit docking and mutagenesis” (J Med Chem, 2008).

Series [1] has as its target T1, Nuclear receptor subfamily 1 group I member 3 (Mus musculus, UniProt O35627, L353A). Nature of the series: Effect on steroid receptor coactivator 1 binding to mouse CAR L353A mutant […] at 10 uM by yeast two-hybrid assay. It counts as cell-based. Particulars: read-out: Activity; call rule not given here. The procedure, abridged: (§1)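 Yeast two-hybrid assay. Yeast co-expressing wild-type or mutant mouse CAR LBD and the SRC-1 partner were selected on SD plates lacking leucine and tryptophan. Random colonies were pooled and amplified, then treated with DMSO or test chemical for 3.5 h. β-galactosidase activity was normalized to cell density and set relative to wild-type mCAR + SRC-1 with DMSO (=100). Mean ± standard deviation of two determinations, each in triplicate.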

The target of series [2] is Nuclear receptor subfamily 1 group I member 3 (Mus musculus, UniProt O35627, T350A). Particulars: HEK293, mouse.
Nuclear receptor subfamily 1 group I member 3 (Mus musculus, UniProt O35627, T350A), sequence (O35627 whole entry T350A): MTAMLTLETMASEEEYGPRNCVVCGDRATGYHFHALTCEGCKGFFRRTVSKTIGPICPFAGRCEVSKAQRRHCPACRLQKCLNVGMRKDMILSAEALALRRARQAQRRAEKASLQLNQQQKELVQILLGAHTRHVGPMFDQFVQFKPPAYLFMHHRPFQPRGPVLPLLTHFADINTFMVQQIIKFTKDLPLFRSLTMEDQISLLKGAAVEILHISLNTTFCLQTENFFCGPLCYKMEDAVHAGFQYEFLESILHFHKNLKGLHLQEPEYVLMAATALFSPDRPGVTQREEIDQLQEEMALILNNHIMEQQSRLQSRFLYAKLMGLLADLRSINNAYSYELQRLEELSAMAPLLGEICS
Series [3] concerns the target T2, Nuclear receptor subfamily 1 group I member 3 (Mus musculus, UniProt O35627, S251L). Nature of the series: Effect on steroid receptor coactivator 1 binding to mouse CAR S251L mutant […] at 10 uM by yeast two-hybrid assay. It counts as cell-based. Particulars: read-out: Activity. The procedure, abridged:
as §1

Series [4] addresses T3, Nuclear receptor subfamily 1 group I member 3 (Mus musculus, UniProt O35627, T350M). The conditions noted are these: HEK293, mouse.
For series [5], the target named is Nuclear receptor subfamily 1 group I member 3 (Mus musculus, UniProt O35627, I252L). Nature of the series: Enhancement of steroid receptor coactivator 1 binding to mouse CAR I252L mutant […] at 10 uM by yeast two-hybrid assay. The format is cell-based.
Nuclear receptor subfamily 1 group I member 3 (Mus musculus, UniProt O35627, I252L), sequence (O35627 whole entry I252L): as the sequence (O35627 whole entry T350A) above, with I252L, A350T counted along it
The target in series [6] is T4, Nuclear receptor subfamily 1 group I member 3 (Mus musculus, UniProt O35627, F171A). Nature of the series: Activation of mouse CAR F171A mutant expressed in HEK293 cells at 10 uM by mammalian one-hybrid assay. The format is cell-based. The conditions noted are these: hek293, 10 µM.
T4 sequence (O35627 whole entry F171A): as the sequence (O35627 whole entry T350A) above, with F171A, A350T counted along it
Series [7] deals with Nuclear receptor subfamily 1 group I member 3 (Mus musculus, UniProt O35627, H213A). The conditions noted are these: HEK293, mouse.
Nuclear receptor subfamily 1 group I member 3 (Mus musculus, UniProt O35627, H213A), sequence (O35627 whole entry H213A): as the sequence (O35627 whole entry T350A) above, with H213A, A350T counted along it
The target in series [8] is T5, Nuclear receptor subfamily 1 group I member 3 (Mus musculus, UniProt O35627, L253F). Particulars: HEK293, mouse.
T5 sequence (O35627 whole entry L253F): as the sequence (O35627 whole entry T350A) above, with L253F, A350T counted along it
Series [9] has as its target T4, Nuclear receptor subfamily 1 group I member 3. The conditions noted are these: HEK293, mouse.
Series [10] concerns the target T6, Nuclear receptor subfamily 1 group I member 3 (Mus musculus, UniProt O35627).
T6 sequence (O35627 whole entry): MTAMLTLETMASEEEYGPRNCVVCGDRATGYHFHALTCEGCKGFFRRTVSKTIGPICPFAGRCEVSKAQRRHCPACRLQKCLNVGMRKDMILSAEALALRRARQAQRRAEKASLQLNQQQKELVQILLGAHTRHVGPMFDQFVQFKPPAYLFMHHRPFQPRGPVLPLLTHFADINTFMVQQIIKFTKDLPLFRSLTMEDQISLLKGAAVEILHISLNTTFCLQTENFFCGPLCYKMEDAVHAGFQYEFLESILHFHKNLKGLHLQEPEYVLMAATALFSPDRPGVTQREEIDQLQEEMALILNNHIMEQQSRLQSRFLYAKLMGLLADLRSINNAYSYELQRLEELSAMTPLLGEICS
The experiment in a line: Enhancement of steroid receptor coactivator 1 binding to wild type mouse CAR expressed in HEK293 cells at 2 uM by yeast two-hybrid assay. Particulars: hek293, 2 µM.

In series [11] the target is T6, Nuclear receptor subfamily 1 group I member 3. Nature of the series: Enhancement of steroid receptor coactivator 1 binding to wild type mouse CAR expressed in HEK293 cells at 10 uM by yeast two-hybrid assay. Particulars: for fold induction at 10 µM: HEK293, mouse, read-out: FC.
Series [12] concerns the target T3, Nuclear receptor subfamily 1 group I member 3. The conditions noted are these: HEK293, mouse, read-out: Activity.
Series [13] concerns the target T2, Nuclear receptor subfamily 1 group I member 3. Nature of the series: Decrease in nuclear co-repressor receptor binding to mouse CAR S251L mutant […] at 10 uM by yeast two-hybrid assay. It counts as cell-based. Further details: scale not given: the % may be the effect or the level left.
The target of series [14] is T7, Nuclear receptor subfamily 1 group I member 3 (Mus musculus, UniProt O35627, N175A). Nature of the series: Enhancement of steroid receptor co-activator 1 binding to mouse CAR N175A mutant […] at 10 uM by yeast two-hybrid assay. It counts as cell-based.
T7 sequence (O35627 whole entry N175A): as the sequence (O35627 whole entry T350A) above, with N175A, A350T counted along it
The target in series [15] is T7, Nuclear receptor subfamily 1 group I member 3. The conditions noted are these: HEK293, mouse, read-out: Activity.
For series [16], the target named is T8, Nuclear receptor subfamily 1 group I member 3 (Mus musculus, UniProt O35627, L212A). Nature of the series: Activation of mouse CAR L212A mutant expressed in HEK293 cells at 10 uM by mammalian one-hybrid assay. It counts as cell-based. Particulars: hek293, 10 µM.
T8 sequence (O35627 whole entry L212A, the tested form may be a part): as the sequence (O35627 whole entry T350A) above, with L212A, A350T counted along it
In series [17] the target is T6, Nuclear receptor subfamily 1 group I member 3. The experiment in a line: Increase in nuclear co-repressor receptor binding to wild type mouse CAR expressed in […] cells at 2 uM by yeast two-hybrid assay. The format is cell-based. The procedure, abridged: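 Yeast two-hybrid: yeast expressing wild-type or mutant mouse CAR LBD plus SRC-1 or NCoR, selected on SD medium lacking Leu and Trp. Pooled colonies treated with DMSO or test chemical for 3.5 h. β-Galactosidase normalized to cell density. SRC-1 reference: wild-type + DMSO = 100. NCoR reference: 10 µM androstenol = 100. Mean ± SD, two independent determinations, each in triplicate.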

The target is the same in series [18]. Nature of the series: Enhancement of steroid receptor coactivator 1 binding to wild type mouse CAR expressed in HEK293 cells at 1 uM by yeast two-hybrid assay. Particulars: read-out: FC.
In series [19] the target is T5, Nuclear receptor subfamily 1 group I member 3. The experiment in a line: Decrease in mouse CAR L253F mutant activation expressed in HEK293 cells at 10 uM by mammalian one-hybrid assay. The format is cell-based. The conditions noted are these: read-out: Activity. The essentials:
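GAL4-DBD fused to mouse CAR LBD (residues 118-358), wild-type or point mutant, cotransfected with UASx4-tk-luc reporter and pCMVβ into HEK293 cells. Cells were exposed to final 1 µM, 2 µM or 10 µM test chemical, or 0.1% v/v DMSO, for 24 h after transfection. Luciferase was normalized to β-galactosidase and set against empty GAL4 vector (=1.0). Mean ± standard deviation, three independent experiments.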

The target in series [20] is T6, Nuclear receptor subfamily 1 group I member 3. Nature of the series: Activation of wild type mouse CAR expressed in HEK293 cells at 10 uM by mammalian one-hybrid transactivation assay. Particulars: hek293, 10 µM.
Series [21] concerns the target Nuclear receptor subfamily 1 group I member 3 (Mus musculus, UniProt O35627, Y336A). The conditions noted are these: HEK293, mouse, read-out: Activity.
The target of series [22] is T8, Nuclear receptor subfamily 1 group I member 3. Nature of the series: Decrease in nuclear co-repressor receptor binding to mouse CAR L212A mutant […] at 10 uM by yeast two-hybrid assay. Set-up: scale not given: the % may be the effect or the level left. It counts as cell-based.
In series [23] the target is T1, Nuclear receptor subfamily 1 group I member 3. Nature of the series: Decrease in nuclear co-repressor receptor binding to mouse CAR L353A mutant […] at 10 uM by yeast two-hybrid assay. The conditions noted are these: read-out: Activity. The format is cell-based. The essentials: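 Yeast expressing wild-type or mutant mouse CAR LBD plus NCoR, selected on SD plates lacking leucine and tryptophan. Pooled colonies treated with DMSO or compound for 3.5 h. β-Galactosidase activity normalized to cell density. Reference is 10 µM androstenol (=100). Mean ± SD of two independent determinations, each in triplicate.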

Bounds are passed on as bounds.

T3 sequence (O35627 whole entry T350M): as the sequence (O35627 whole entry T350A) above, with A350M counted along it
T1 sequence (O35627 whole entry L353A, the tested form may be a part): as the sequence (O35627 whole entry T350A) above, with A350T, L353A counted along it
Nuclear receptor subfamily 1 group I member 3 (Mus musculus, UniProt O35627, Y336A), sequence (O35627 whole entry Y336A): as the sequence (O35627 whole entry T350A) above, with Y336A, A350T counted along it
T2 sequence (O35627 whole entry S251L): as the sequence (O35627 whole entry T350A) above, with S251L, A350T counted along it

`COc1ccc(C(=O)CCCc2ccccc2)cc1`: the activity at 10 µM in [1], in series [2], in [3], in series [4], in [7] and in [8] was < 50% in each case. In addition, in series [9], the activity at 10 µM is < 50%. Also, the Activity in [5] is > 150%; in [6], > 100%; in series [13], “>= 50%”; in [14], “>= 50%”; in series [16] it was 50%. For the same compound, the FC in series [10] was 2.5. Also, in series [11], the fold induction at 10 µM was 2.5. For the same compound, the inhibition at 10 µM is ≥ 50% in series [12], ≥ 50% in series [15], < 50% in series [19] and ≥ 50% in series [21]. The results for the “fold change (FC)” value in series [17] and in series [20] were 4 and 1.4, respectively. For the same compound, the fold induction at 1 µM in series [18] was 2.5.
Take `COc1ccccc1CC(CC(=O)Cc1ccccc1)OC` (stereo not drawn): the activity at 10 µM in series [1], in series [2], in [3], in [7], in [8] and in [9] was < 50% each time. Moreover, the Activity entry is given as “>= 50%” in [5]; > 100% in series [6]; “>= 50%” in series [13]; > 150% in [14]; < 50% in [16]; “>= 50%” in series [22]. Also, in series [10], the FC is 2.5. The fold induction at 10 µM in [11] was found to be 2.5. Besides, the inhibition at 10 µM in [12] was ≥ 50%; in series [15], ≥ 50%; in series [19], < 50%; in series [21] it was ≥ 50%; in [23], ≥ 50%. Besides, the “fold change (FC)” value in series [17] is listed as 4; in series [20] it was 2. In addition, the fold induction at 1 µM in [18] is 2.5.
In the case of `Clc1cnc(Oc2ccc(Oc3ncc(Cl)cc3Cl)cc2)c(Cl)c1`, the FC in series [10] was found to be 2.5. For the same compound, the fold induction at 10 µM in series [11] turned out to be 2.5. Also, the fold induction at 1 µM in series [18] was determined as 2.5.
As to `C[C@]12CC[C@@H](O)C[C@@H]1CC[C@@H]1[C@@H]2CC[C@]2(C)C=CC[C@@H]12` [ANDROSTENOL], the activity at 10 µM in series [1], in series [2], in [3], in series [4], in series [7] and in [8] was < 50% in each case. For the same compound, the activity at 10 µM in [9] was < 50%. In addition, the Activity was > 150% in series [5]; “Not Active” in series [11] (mouse, hek293, 10 µM); “>= 50%” in series [13]; > 150% in series [14]; “>= 50%” in series [22]. Moreover, the inhibition at 10 µM is ≥ 50% in [12]; ≥ 50% in [15]; < 50% in [19]; ≥ 50% in series [21]; ≥ 50% in [23].
For the compound `Clc1ccccc1C(c1ccccc1)(c1ccccc1)n1ccnc1` [CLOTRIMAZOLE], the FC in series [10] came out at 2.5. Moreover, the fold induction at 10 µM in series [11] turned out to be 2.5. Further, the “fold change (FC)” value in series [17] turned out to be 4. Besides, in [18], the fold induction at 1 µM turned out to be 2.5.
In the case of `COc1ccc(C(c2ccc(OC)cc2)C(Cl)(Cl)Cl)cc1` [METHOXYCHLOR], the activity at 10 µM in [1], in [2], in [3], in series [4], in series [7] and in series [8] was < 50% each time. Also, the activity at 10 µM in [9] is < 50%. The Activity result in series [5] is given as “>= 50%”; in series [6], < 50%; in series [13], “>= 50%”; in [16] it was 50%; in [22] it was “>= 50%”. Also, in [10], the FC turned out to be 2.5. For the same compound, the fold induction at 10 µM in series [11] is 2.5. Further, the inhibition at 10 µM in [12], in [15], in series [21] and in series [23] was ≥ 50% each time. The “fold change (FC)” value in series [17] amounted to 4; in series [20] it was 1.4. Further, the fold induction at 1 µM in series [18] came to 2.5.
